Here are results for 28 molecules from ChEMBL document CHEMBL1141177, “The novel L- and D-amino acid derivatives of hydroxyurea and hydantoins: synthesis, X-ray crystal structure study, and cytostatic and antiviral activity evaluations” (J Med Chem, 2005).

Molecules are shown by their SMILES. In brackets after ≈: the same amount, converted by molar mass.

Experiment [1] concerns MCF7. The experiment in a line: Inhibition of breast carcinoma cell line (MCF-7) growth. The following applies: Homo sapiens. It is filed as functional, cell-based. A digest of the protocol:
(§1)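 Monolayers in DMEM with 10% FBS, 2 mM L-glutamine, penicillin/streptomycin, 37 °C, 5% CO2. Cells seeded on day 0, then compounds added in 5- and 10-fold dilutions (10^-8–10^-4 M) for 72 h. MTT read-out at 570 nm. Percent growth calculated relative to time-zero and untreated OD. Quadruplicates in three experiments; IC50 by linear interpolation, highest concentration reported as ">" when not reached.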

The subject of experiment [2] is L1210. The experiment can be described thus: Inhibition of murine leukemia cells (L1210) growth. It is filed as functional, cell-based. The following applies: Mus musculus.
For experiment [3], the system named is WI-38. The experiment in a line: Inhibition of normal human fibroblast cell line (WI 38) growth. It is filed as functional, cell-based. A digest of the protocol: as §1
Experiment [4] deals with MIA PaCa-2. The experiment in a line: Inhibition of pancreatic carcinoma cell line (MiaPaCa-2) growth. It is filed as functional, cell-based. As to conditions: Homo sapiens. The method in brief:
as §1

Experiment [5] deals with HEp-2. The experiment can be described thus: Inhibition of laryngeal carcinoma cell line (Hep-2) growth. The following applies: Homo sapiens. It is filed as functional, cell-based. The method in brief: as §1
Experiment [6] deals with MOLT-4. The experiment can be described thus: Inhibition of human T-lymphocyte cell line (Molt4/C8) growth. It is filed as functional, cell-based.
The test system of experiment [7] is SW-620. The experiment can be described thus: Inhibition of colon carcinoma cell line (SW 620) growth. It is filed as functional, cell-based. As to conditions: Homo sapiens. The method in brief: as §1
The test system of experiment [8] is HeLa. The experiment can be described thus: Inhibition of cervical carcinoma cell line (HeLa) growth. It is filed as functional, cell-based. As to conditions: Homo sapiens. A digest of the protocol: as §1
Experiment [9] concerns HEL. The experiment can be described thus: Minimum cytotoxic concentration of compound that causes alteration of cell morphology in human embryonic lung cells. It is filed as functional. The method in brief: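 Human embryonic lung (HEL) cells were examined microscopically. MCC is the minimum concentration that causes a detectable alteration of cell morphology.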
A short description of experiment [10]: Effective concentration required to reduce plaque formation by AD-169 strain of CMV virus in Human embryonic lung cells. It is filed as functional, cell-based. The method in brief: (§2)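 Plaque reduction assay in human embryonic lung (HEL) cell cultures, virus input 100 plaque forming units. Viruses: CMV strains AD-169 and Davis, VZV TK+ strain OKA and TK− strain 07/1. EC50 is the concentration that reduces virus plaque formation by 50%.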

For experiment [11], the system named is HEL. The experiment in a line: Cytotoxic concentration to reduce the 50% cell growth of human embryonic lung cells. It is filed as functional.
In experiment [12] the test system is Human alphaherpesvirus 3. The experiment can be described thus: Effective concentration of compound required to reduce plaque formation by OKA strain of thymidine kinase positive VZ virus TK+ in human embryonic lung cells. As to conditions: Human alphaherpesvirus 3, lung. It is filed as functional, organism-based.
The test system of experiment [13] is Human alphaherpesvirus 3. The experiment can be described thus: Reduction of plaque formation by VZV07/1 strain of thymidine kinase(TK-) deficient VZ virus in human embryonic lung cells. It is filed as functional, organism-based. The following applies: Human alphaherpesvirus 3, lung.
Experiment [14] can be described thus: Effective concentration required to reduce plaque formation by Davis strain of CMV virus in Human embryonic lung cells. It is filed as functional, cell-based. A digest of the protocol:
as §2

Where [15] appears, read: Homo sapiens, HEL, read-out: CC50.

Usually IC50 stands for the concentration at which inhibition is half-maximal. Low values mean greater potency in that assay, high ones weaker potency in that assay. Regarding `CCC(C)C(NC(=O)NO)C(=O)NC1CCCCC1` (stereo unspecified), the concentration for half-maximal inhibition (IC50) in [1] is above 100 µM; in experiment [2], 89 µM; in [3], above 100 µM; in [4], above 100 µM; in experiment [5], above 100 µM; in experiment [6], 150 µM. Moreover, the half-inhibitory concentration (IC50) in experiment [7] and in [8] was above 100 µM in each case.

Turning to `O=C(NO)NC(Cc1ccccc1)C(=O)NCc1ccccc1` (stereo unspecified), the IC50 in experiment [2] was 17 µM; in experiment [3] it was above 100 µM; in experiment [4], above 100 µM; in experiment [5], above 100 µM; in experiment [6] it was 12 µM; in [7] it was above 100 µM. The IC50 in [8] is above 100 µM.

Consider `O=C(NO)NC(Cc1ccccc1)C(=O)NC1CCCC1` (stereo unspecified), for which the 50% inhibitory concentration (IC50) in [1] was above 100 µM; in [2], 145 µM; in experiment [3], above 100 µM; in experiment [4], above 100 µM; in [5], above 100 µM; in experiment [6], above 200 µM. Further, the half-maximal inhibitory concentration (IC50) in [7] and in experiment [8] was above 100 µM in each case.

In the case of `O=C(NO)NC(Cc1ccccc1)C(=O)N1CCCC1` (stereo unspecified), the IC50 was above 100 µM in experiment [1]; above 200 µM in experiment [2]; at least 100 µM in experiment [3]; above 100 µM in [4]; at least 100 µM in [5]; 192 µM in experiment [6]. Further, the IC50 in experiment [7] and in [8] was above 100 µM in each case.

On to `CC(C)C(NC(=O)NO)C(=O)NC1CCCCC1` (stereo unspecified), for which the IC50 is above 100 µM in experiment [1]; above 100 µM in experiment [2]; 58.8 µM in [3]; above 100 µM in experiment [4]; above 100 µM in experiment [5]; above 100 µM in experiment [6]. Besides, the IC50 in experiment [7] and in experiment [8] was above 100 µM in each case.

In [6], `CCC(C)C1NC(=O)N(Cc2ccccc2)C1=O` (stereo unspecified) registered a half-maximal inhibitory concentration (IC50) above 200 µM.

As to `CCC(C)C1NC(=O)N(C2CCCC2)C1=O` (stereo unspecified), the IC50 in experiment [6] was above 200 µM.

In general, EC50 refers to the midpoint of the concentration-response curve. Usually CC50 stands for the concentration giving 50% cytotoxicity. In the case of `O=C(NC(c1ccccc1)c1ccccc1)C(Cc1ccccc1)NC(=O)n1nnc2ccccc21` (stereo unspecified), the IC50 is 16.3 µM in experiment [1]; 17 µM in experiment [2]; 14.3 µM in experiment [3]; 23.9 µM in experiment [4]; 40.5 µM in [5]; 15 µM in experiment [6]. For the same molecule, the values for the IC50 in experiment [7] and in experiment [8] were 37.6 µM and 30.2 µM, respectively. In experiment [9], this molecule came in with an MCC of 80 µg/mL. Besides, the EC50 in experiment [10] is above 16 µg/mL; in [12], above 0.13 µg/mL; in [13], above 0.13 µg/mL. In addition, in [11] (setting [15]), the CC50 was 17.3 µg/mL (≈ 36.4 µM).

Take `O=C(NO)NC(C(=O)NC(c1ccccc1)c1ccccc1)c1ccccc1` (stereo unspecified): the half-maximal inhibitory concentration (IC50) in experiment [1] was 83.8 µM; in [2], 18 µM; in experiment [3], above 100 µM; in [4] it was 31.8 µM; in [5], 83.9 µM; in experiment [6], 39 µM. Besides, the results for the IC50 in experiment [7] and in experiment [8] were 63.7 µM and 42 µM, respectively.

As for `CCC(C)C(NC(=O)n1nnc2ccccc21)C(=O)NC1CCCCC1` (stereo unspecified), the IC50 in [6] turned out to be 98 µM.

As to `O=C(NO)NC(C(=O)NCc1ccccc1)c1ccccc1` (stereo unspecified), in experiment [6], the IC50 worked out at 17 µM.

In [6], `CCC(C)C(NC(=O)n1nnc2ccccc21)C(=O)NC1CCCC1` (stereo unspecified) registered an IC50 of 94 µM.

Regarding `O=C(NO)NC(Cc1ccccc1)C(=O)NC(c1ccccc1)c1ccccc1` (stereo unspecified), the 50% inhibitory concentration (IC50) in experiment [1] was 43.8 µM; in experiment [2] it was 18 µM; in experiment [3], 32.8 µM; in experiment [4], 41.1 µM; in experiment [5], 61.3 µM; in experiment [6] it was 21 µM. Besides, the 50% inhibitory concentration (IC50) in experiment [7] turned out to be 66.6 µM; in experiment [8], 39.8 µM.

As to `O=C(NCC1CCCCC1)C(NC(=O)n1nnc2ccccc21)c1ccccc1` (stereo unspecified), the 50% inhibitory concentration (IC50) was 35.6 µM in experiment [1]; 98 µM in [2]; above 100 µM in [3]; 72.7 µM in experiment [4]; 68.6 µM in [5]; 73 µM in [6]. In addition, the concentration for half-maximal inhibition (IC50) in experiment [7] is above 100 µM; in experiment [8] it was 79.8 µM. The molecule also came in with an MCC in experiment [9] of at least 16 µg/mL. Moreover, the EC50 in experiment [10] is above 16 µg/mL; in [12], above 3.2 µg/mL; in [13], above 3.2 µg/mL. The CC50 in experiment [11] (setting [15]) is 43.4 µg/mL (≈ 111 µM).

For the molecule `O=C(NCc1ccccc1)C(Cc1ccccc1)NC(=O)n1nnc2ccccc21` (stereo unspecified), in experiment [6], the IC50 is 145 µM.

As to `CC(C)C(NC(=O)n1nnc2ccccc21)C(=O)NC1CCCC1` (stereo unspecified), the 50% inhibitory concentration (IC50) in experiment [1] is 79.3 µM; in [2], above 200 µM; in experiment [3], at least 100 µM; in experiment [4], above 100 µM; in experiment [5] it was 60.3 µM; in experiment [6], above 200 µM. The half-maximal inhibitory concentration (IC50) in [7] is above 200 µM; in [8], 96.4 µM. The MCC in experiment [9] is above 200 µg/mL. The EC50 in experiment [10] was above 200 µg/mL; in experiment [14] it was above 200 µg/mL; in [12], above 80 µg/mL; in [13], above 200 µg/mL.

As for `O=C(NO)NC(C(=O)N1CCCCC1)c1ccccc1` (stereo unspecified), the IC50 is above 100 µM in [1]; 80 µM in experiment [2]; 6.7 µM in [3]; above 100 µM in experiment [4]; above 100 µM in experiment [5]; 125 µM in [6]. Also, the IC50 in [7] and in [8] was above 100 µM throughout.

In the case of `CCC(C)C(NC(=O)n1nnc2ccccc21)C(=O)NC(c1ccccc1)c1ccccc1` (stereo unspecified), the half-maximal inhibitory concentration (IC50) in experiment [6] was found to be 79 µM.

In turn, `CCC(C)C1NC(=O)N(C2CCCCC2)C1=O` (stereo unspecified) showed an IC50 in experiment [6] above 200 µM.

In experiment [6], `CCC(C)C(NC(=O)n1nnc2ccccc21)C(=O)NCc1ccccc1` (stereo unspecified) gave an IC50 of 96 µM.

`CCC(C)C(NC(=O)NO)C(=O)NCc1ccccc1` (stereo unspecified): in [6], the IC50 turned out to be 126 µM.

For `O=C(NC1CCCCC1)C(Cc1ccccc1)NC(=O)n1nnc2ccccc21` (stereo unspecified), the IC50 in experiment [1] was 20.7 µM; in [2], 126 µM; in [3], 63.2 µM; in experiment [4] it was at least 100 µM; in experiment [5], 64.5 µM; in experiment [6] it was 116 µM. Also, the half-inhibitory concentration (IC50) was 110 µM in [7] and 34.3 µM in experiment [8]. Also, the MCC in experiment [9] worked out at 80 µg/mL. Besides, the EC50 in [10] and in experiment [14] was above 16 µg/mL each time. Besides, the CC50 in experiment [11] (setting [15]) was determined as 33 µg/mL (≈ 84.3 µM).

Regarding `O=C(NO)NC(Cc1ccccc1)C(=O)NC1CCCCC1` (stereo unspecified), the IC50 in [1] is at least 100 µM; in experiment [2], 18 µM; in experiment [3] it was above 100 µM; in [4], 30.6 µM; in experiment [5], 94.2 µM; in experiment [6], 19 µM. Further, the half-inhibitory concentration (IC50) was 100 µM in [7] and 58 µM in experiment [8].

In experiment [6], `CCC(C)C(NC(=O)NO)C(=O)NC(c1ccccc1)c1ccccc1` (stereo unspecified) yielded a half-inhibitory concentration (IC50) of 56 µM.

The molecule `Nc1nc2c(ncn2COCCO)c(=O)[nH]1` [ACYCLOVIR] showed an MCC in [9] above 400 µg/mL. Besides, the cytotoxic concentration (CC50) in experiment [11] and in experiment [11] (setting [15]) was 200 µg/mL (≈ 888 µM) each time.

In the case of `O=C(NO)NC(C(=O)Nc1ccccc1)c1ccccc1` (stereo unspecified), the 50% inhibitory concentration (IC50) in experiment [6] is above 200 µM.

For the molecule `CC(C)C(NC(=O)NO)C(=O)NC1CCCC1` (stereo unspecified), the concentration for half-maximal inhibition (IC50) in experiment [1] was above 100 µM; in experiment [2] it was above 200 µM; in experiment [3] it was above 100 µM; in [4], above 100 µM; in experiment [5], 33.4 µM; in experiment [6] it was above 200 µM. The IC50 in experiment [7] and in [8] was above 100 µM throughout.

The molecule `CCC(C)C(NC(=O)NO)C(=O)NC1CCCC1` (stereo unspecified) gave an IC50 in experiment [6] above 100 µM.
